Screens deposited in PubChem BioAssay by several laboratories.
Hits are enriched below; roughly 3% of the tested compounds scored in any of these assays.
KCC2 mod – modulates chloride dependent transport by human KCC2; Q9H2X9; KCC2 cells, thallium flux FluoZin-2 fluorescence; B-score of Tl+ flux slope (higher = more flux/activation; lower = inhibition) at 10 µM; actives 2.2% (n = 190,000);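 active = thallium flux slope and its plate-corrected score both differing from the plate sample mean at a set confidence after two filtering rounds, in either direction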;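 also: slope of fluorescence scaled to starting intensity during 10 to 20 s after thallium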
PKD1 inh – PKD1 (human) kinase inhibition. PKD1 kinase fluorescence polarization assay. inhibition, % (test concentration not listed). Q15139. actives 0.056% (n = 200,000). AID 797; in the data active = inhibition above about 50%
Rad51 HR inh – Rad51 (human) homologous recombination inhibition; Q06609; hRad51 DNA strand exchange, fluorescence dequenching; actives 0.085% (n = 200,000); inhibition, % at 10 µM;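 active = inhibition above 40% at the single screening dose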;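 also: 0% = DMSO control wells and 100% = blanks with heterologous ssDNA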
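Test system: preformed human Rad51 ssDNA filaments; also added: Donor/quencher-labelled 47-bp dsDNA substrate; doses: 10 µM final, single point; times: 37 °C 15-min filament assembly, 30-min compound preincubation, 15-min exchange; detection: FRET fluorescence dequenching, excitation 485 nm, emission 520 nm; read-out basis: Fluorescence-based percent inhibition, control- and blank-normalised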
ROMK primary – modulates human ROMK potassium channel activity. P48048. Tet-inducible ROMK, thallium flux fluorescence; actives lie on both sides. B-score at 10 µM. actives 2% (n = 130,000). AID 1918;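 active = signal ratio slope over the read window, or its plate-corrected B-score, at least 3 SD from the plate mean, either direction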;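 also: B-score of the F/F0 ratio slope over 7 to 12 s after thallium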
Target sequence (P48048 whole entry, looked up): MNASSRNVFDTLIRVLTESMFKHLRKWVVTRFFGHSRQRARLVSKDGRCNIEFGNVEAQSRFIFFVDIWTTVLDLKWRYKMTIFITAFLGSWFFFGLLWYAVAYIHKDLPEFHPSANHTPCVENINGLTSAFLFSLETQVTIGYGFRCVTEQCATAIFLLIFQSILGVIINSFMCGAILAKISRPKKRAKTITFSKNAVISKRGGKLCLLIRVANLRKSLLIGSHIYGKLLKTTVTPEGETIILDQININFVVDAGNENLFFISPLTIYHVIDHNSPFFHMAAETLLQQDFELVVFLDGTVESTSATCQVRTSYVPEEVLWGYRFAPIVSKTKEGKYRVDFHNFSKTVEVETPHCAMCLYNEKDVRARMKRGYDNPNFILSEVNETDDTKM
ROMK hit retest – human ROMK channel modulation, retest confirmation; shares compounds with ROMK primary; ROMK thallium flux, fluorescence ratio; hits give low values; normalized thallium flux (F/F0 slope) at 10 µM; actives 54% (n = 3,000); AID 1917;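 active = Flux at 10 µM at least 3 SD below or above vehicle control mean in one or both replicates; inconclusive = no clear call, values can overlap the other calls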
An asterisk follows results filed as active; i = inactive; u = inconclusive; x = no result shown.

SMILES	KCC2 mod	PKD1 inh	Rad51 HR inh	ROMK primary	ROMK hit retest
COc1cc(/C=C/c2cc(C(F)(F)F)[nH]c(=O)n2)cc(OC)c1OC	-2.11	-10.1	-0.8	-2.67	x
COc1ccc(Oc2cccc(Cl)c2CNC(=O)CCCC(=O)O)cc1	-0.466	x	16.5	x	x
CC1C/C(=C/c2ccncc2)C(=O)/C(=C/c2ccncc2)C1 (stereo not given)	-1.21	6.5	-9.0	-1.8*	0.0501*
CC1=CC(C)(C)N(C(=O)CNC2CCCC2)c2cc(C)ccc21	-0.172	2.1	-2.0	-4.02*	0.0496*
O=C(Nc1cccc(Cl)c1)N1CCN(C/C=C/c2ccccc2)CC1	-1.4	-8.4	-0.1	-3.58*	u
O=c1c2ccccc2cnn1Cc1n[nH]c(=S)n1-c1ccccc1Cl	0.438	-1.3	2.9	x	x
O=C(Nc1cccc(Cl)c1)Nc1ccnc(-c2cccnc2)n1	-0.764	1.7	-7.0	2.36*	0.0798
Cc1c(Cl)cccc1NC(=O)CC1Sc2ccccc2NC1=O (stereo not given)	0.572	x	3.8	x	x
COc1ccc(/C=N/Nc2ccc(C(=O)O)cc2)cc1Br	-0.501	-5.8	16.6	-0.078	x
CC1CCN(CCCNC(=O)c2ccc(CSCc3cccc(Cl)c3)o2)CC1	0.638	4.1	4.7	-4.19*	0.053*
O=C(N/N=C/c1c(O)n(-c2ccccc2Cl)c(=O)c2ccccc12)c1cccnc1	-1.3	5.3	-25.9	-3.56*	0.0578*
COc1ccc(/C=N/NC(=O)c2cccc(OC(F)(F)C(F)F)c2)cc1O	-0.128	3.9	-0.3	1.76*	0.0895
CC(C)CCNC(=O)CN(Cc1ccc2c(c1)OCO2)C(=O)Cn1nnc(-c2cccs2)n1	x	-11.7	0.5	-3.05*	0.0678*
CN1CCN(NC(=O)c2ccc(Br)s2)CC1	-0.112	x	x	x	x
CC(C)CC(=O)/C(=C\c1ccc(Cl)cc1Cl)n1cncn1	0.269	-7.8	17.6	-7.07*	0.0464*
CC(C)n1c(NCCO)nc2ccccc21	0.0158	-4.7	-1.4	0.74	x
Cc1ccc(C(=O)OCC(=O)Nc2ccccc2)cc1NC(=O)c1ccco1	0.0717	-8.4	-3.6	-5.38*	0.0913
COc1ccc(C(=O)COC(=O)c2ccccc2NS(=O)(=O)c2ccc(O)c([N+](=O)[O-])c2)cc1	-4.18	x	x	x	0.0806
CCN(CC)CCCNC(=O)c1cc2c(-c3ccc(Cl)cc3)nn(C)c2s1	x	-9.0	-4.5	x	0.0588*
CCc1[nH]nc2c1C(c1ccsc1)C(C#N)=C(N)O2 (stereo not given)	-1.02	-0.4	-4.4	-4.31*	0.0629*
Cc1cc(C)c2c(=O)[nH]c(SCC(=O)c3ccc(F)c(C)c3)nc2n1	0.00596	-7.7	-3.3	-0.112	x
O=C(/C=C/c1ccncc1)c1ccc2c(c1)OCCO2	0.512	14.3	-1.7	-2.73*	0.0533*
Oc1ccc(NC(=S)Nc2ccccc2)cc1	0.757	-9.5	11.5	x	x
O=C(NNC(=O)c1sccc1-n1cccc1)Nc1ccc(F)cc1	-0.0789	-4.5	2.9	-0.605	x
COc1ccc(NC(=S)NNC(=O)CNc2ccc(Cl)cc2)cc1	-0.143	2.7	-5.0	-0.686	x
SMILES	KCC2 mod	PKD1 inh	Rad51 HR inh	ROMK primary	ROMK hit retest
CCCCCCCCCCn1ccc(=N)cc1	1.19	x	23.4	-3.62*	u
Cn1c(C(=O)NCCN2CCOCC2)cc2c(=O)n(C)c3ccccc3c21	x	-7.2	0.5	x	x
COc1ccc(-n2c(O)c(/C=N/NS(=O)(=O)c3ccc(C)cc3)c3ccccc3c2=O)cc1OC	-0.868	-8.2	x	-5.05*	u
CC(C)CC(C(=O)N1CCc2ccccc2C1)N1C(=O)c2ccccc2C1=O (stereo not given)	-2.08	-7.3	1.7	-3.47*	0.0568*
O=C(Nc1ccccc1)C1=C[C@H](c2ccc(Br)cc2)C[C@H](OCc2ccc(CO)cc2)O1	0.351	2.2	3.9	x	x
CN1CCC(N(C)C(=O)/C(C#N)=C/c2ccc(OC(F)F)cc2)CC1	-0.183	x	44.6*	x	0.0457*
O=C(O)c1cccc(NC2=C(Cl)C(=O)c3ccccc3C2=O)c1	-2.27	0.9	3.9	-1.91	0.0558*
COc1ccc(NC(=O)[C@@H](NC(=O)c2ccccc2F)C(C)C)cc1S(=O)(=O)N1CCOCC1	0.0463	0.3	-7.9	0.146	x
CN(c1ccc(F)cc1)S(=O)(=O)c1ccc2[nH]cc(C(=O)O)c(=O)c2c1	1.04	-14.5	3.0	x	x
CN(C)S(=O)(=O)c1ccc(C(=O)N2CCN=C2SCc2ccccc2)cc1	0.586	5.6	38.6	0.0164	x
COC(=O)c1ccc(S(=O)(=O)NC(C)(C)C)n1C	-0.995	x	23.6	1.42	x
CC(=O)c1sc(NC(=O)c2c(F)cccc2F)nc1-c1ccccc1	-0.897	-4.8	12.4	-12.4*	0.0781
Cc1cccc(NC(=S)NC2CC3C=CC2C3)c1 (stereo not given)	2.11	x	x	0.563	x
CCOC(=O)C(=Cc1ccc(-n2cncn2)cc1)C(=O)OCC	0.613	8.7	9.9	-5.08*	0.0625*
Nc1c(C=C2C=CC(=O)C=C2)c(=O)nc2snc(SCc3ccccc3)n12	x	x	6.4	x	u
O=C(c1nnsc1S(=O)c1ccc(Cl)cc1)N1CCOCC1 (stereo not given)	1.35	-5.7	1.2	-6.29*	0.0519*
CNC1=C(N(C(C)=O)c2ccc(Br)cc2)C(=O)c2ccccc2C1=O	0.289	-11.7	-4.6	-1.32	x
O=C(CSc1nnc(-c2ccncc2)o1)NC1CCCCC1	0.551	-10.8	-0.1	x	x
CC(C)C(=O)N1CCN(c2ccc(NC(=O)c3cccs3)cc2Cl)CC1	-0.918	7.7	-0.9	-0.249	x
CC(=O)n1cc(N(C(=O)CCl)c2ccccc2)c2ccccc21	0.429	x	x	-2.84*	u
N#CC1=C(N)NC(SCc2ccc(Cl)cc2)=C(C#N)C12CCCCC2	-1.84	-1.8	3.9	-0.851	0.0622*
COC(=O)c1cn(NC(=O)c2ccc([N+](=O)[O-])cc2Cl)c(=O)c2ccccc12	0.00301	-3.8	-7.6	0.18	x
Cc1cc(C)n(-c2nc3ccccc3nc2Nc2ccc3c(c2)OCO3)n1	-0.269	-0.1	-2.8	x	x
O=C1NC(=Nc2cccc(Cl)c2)SC1Cc1cccc(Cl)c1Cl (stereo not given)	x	-5.1	-6.4	-0.189	x
COc1ccc(C(=O)Nn2c(SCc3ccc([N+](=O)[O-])cc3)nc3ccccc3c2=O)cc1	-0.0141	-16.0	1.4	x	x
SMILES	KCC2 mod	PKD1 inh	Rad51 HR inh	ROMK primary	ROMK hit retest
COc1ccc(CN2CC(C(=O)NCCC(C)C)CC2=O)cc1 (stereo not given)	0.515	5.3	5.7	0.107	x
CCSc1nnc(NC(=O)C(CC)(C(F)(F)F)C(F)(F)F)s1	-2.21	-0.2	-4.0	-0.912	0.0713
CCC(C)(C)n1nnnc1C(C(C)C)N(CCN1CCOCC1)Cc1cc2cccc(C)c2[nH]c1=O (stereo not given)	-0.385	7.2	x	-2.9*	0.055*
CCCn1c(SCC(=O)Nc2ccccc2N2CCCCC2)nc2c1c(=O)n(C)c(=O)n2C	0.00642	8.2	-8.0	-2.64*	0.0639*
CCCCOc1ccc(C)cc1CN(CCO)CCO	-0.368	-9.5	5.1	1.15	x
CN(CC(=O)Nc1ccc(Cl)c(Cl)c1)Cc1nnc(-c2ccc(F)cc2)o1	-0.169	0.8	x	-0.201	x
